Experiment [1] relates to PHD1 (S287–E344) of KDM5A. Briefly: 2D 1H,15N HSQC NMR peptide titration. It is filed as binding. To be noted: 200 μM 15N-labeled PHD1, 298 K, pH 7.5. In short, it runs like this: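 15N-labelled KDM5A PHD1 (S287–E344) from GST fusion, GST removed by TEV, then Ni-resin pass and gel filtration. […] Buffer was 50 mM HEPES, NaCl, 0.5 mM TCEP, 0.1 mM ZnCl2, pH 7.5, 5% D2O, 298 K. CSP = √[(ΔH² + (0.2ΔN)²)/2].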

The next experiment concerns GST–PHD1 (KDM5A) Y294F. Briefly: Fluorescence polarization binding, Y294F mutant. Conditions: FP, H3K4 10mer peptides. A general note: In fluorescence polarisation assays a small probe gives low polarisation when free and higher when bound to something large.
Another experiment deals with PHD1KDM5B. Conditions: ref [13],[14]; cited from earlier work.
Experiment [2] addresses T1, GST–PHD1 WT (KDM5A S287–K347) (UniProt P29375 287-347).
T1 sequence (looked up): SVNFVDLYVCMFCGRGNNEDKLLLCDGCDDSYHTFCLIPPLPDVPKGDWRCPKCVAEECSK
Kind of experiment: fluorescence polarisation.

Experiment [3] deals with T2, GST–PHD1 D292N (KDM5A S287–K347) (UniProt P29375 287-347, D292N).
T2 sequence (looked up): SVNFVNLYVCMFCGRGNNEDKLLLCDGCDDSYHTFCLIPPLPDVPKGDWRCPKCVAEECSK
Kind of experiment: fluorescence polarisation.

Experiment [4] deals with T3, PHD1 domain of histone demethylase KDM5A (S287–E344) (UniProt P29375 287-344, 15N- or 13C-,15N-labeled).
T3 sequence (looked up): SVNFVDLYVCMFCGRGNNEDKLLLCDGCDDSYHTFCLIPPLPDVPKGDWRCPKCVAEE
Kind of experiment: NMR titration.

For experiment [5], the target named is T4, GST–PHD1 V330A (KDM5A S287–K347) (UniProt P29375 287-347, V330A).
T4 sequence (looked up): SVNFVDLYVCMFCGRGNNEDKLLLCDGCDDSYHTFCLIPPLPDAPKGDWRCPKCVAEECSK
Kind of experiment: fluorescence polarisation.

Experiment [6] concerns the target T5, GST–PHD1 Y294A (KDM5A S287–K347) (UniProt P29375 287-347, Y294A).
T5 sequence (looked up): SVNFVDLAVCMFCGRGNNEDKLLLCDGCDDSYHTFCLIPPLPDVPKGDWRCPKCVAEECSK
Kind of experiment: fluorescence polarisation.

No end group written: not given here.

The term Kd denotes the concentration at which binding is half-saturated.

H3 10mer: H3 10mer (A1–S10): in experiment [1], the “interaction strength indicated by slow–intermediate exchange” value is listed as “low–micromolar affinity”.

Turning to H3K4me1: H3K4me1 10mer peptide, the “interaction strength indicated by slow–intermediate exchange” value in experiment [1] is “strong interactions, comparable to those with unmodified H3”.

As to H3K4me2: H3K4me2 10mer peptide, the “impact of mutation on binding” value in the experiment with GST–PHD1 (KDM5A) Y294F was “minimal impact on binding”. Further, at PHD1KDM5B, the Kd is greater than 80 µM.

Consider H3K4me3: H3K4me3 10mer peptide, for which the “impact of mutation on binding” value in the experiment with GST–PHD1 (KDM5A) Y294F is given as “minimal impact on binding”. The Kd at PHD1KDM5B was greater than 80 µM.

B1: histone H3 10mer peptide (A1–S10), unmodified (peptide, UniProt P68431 2-11, looked up)
peptide: ARTKQTARKS
In the case of B1, the binding result in experiment [2], in experiment [3] and in experiment [4] was “binds” each time.

B2: histone H3K4me2 10mer peptide (peptide, UniProt P68431 2-11, looked up)
peptide: ARTK(Me2)QTARKS
As for B2, the binding result in experiment [5], in experiment [6], in experiment [2], in experiment [3] and in experiment [4] was “binds” each time.

B3: histone H3K4me1 10mer peptide (peptide, UniProt P68431 2-11, looked up)
peptide: ARTK(Me)QTARKS
B3: the binding result in experiment [5], in experiment [6], in experiment [2], in experiment [3] and in experiment [4] was “binds” throughout.

B4: histone H3K4me3 10mer peptide (peptide, UniProt P68431 2-11, looked up)
peptide: ARTK(Me3)QTARKS
On to B4, for which the binding result in experiment [5], in experiment [6], in experiment [2], in experiment [3] and in experiment [4] was “binds” throughout.

These data come from publication PMC8380758 (ACS chemical biology, 2021).
